Measured values as given in ChEMBL document CHEMBL1139758, “Second generation of alpha-tocopherol analogs-nitric oxide donors: Synthesis, physicochemical, and biological characterization” (Bioorg Med Chem, 2007).

Assays:
THP-1 = assay: Cytotoxicity against human THP1 cells by MTT assay; format: functional, cell-based
Outline: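 Phorbol ester (100 ng/mL)-differentiated THP-1 cells, seeded 1 × 10^5/well in RPMI with fetal serum, attached 48 h at 37 °C in 5% CO2, then exposed 24 h to compounds at 1–500 µM. MTT added to 0.2 mg/mL for 3 h at 37 °C, formazan dissolved in DMSO, A560 read. IC50 is the concentration halving control absorbance; mean of at least three determinations.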

J774 = assay: Cytotoxicity against mouse J774 cells by MTT assay; format: cell-based
Outline: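 J774.1 macrophages, kept in DMEM with 10% heat-inactivated FCS, seeded 1 × 10^5/well in RPMI with fetal serum and left to attach 48 h (37 °C, 5% CO2). Compounds at 1–500 µM for 24 h. Viability by MTT reduction (0.2 mg/mL, 3 h, 37 °C), formazan in DMSO, A560.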

Aorta [1] = assay: Vasodilation of noradrenaline-induced contraction of Wistar Kyoto rat thoracic aorta at 20 uM; format: functional
Outline: (§1)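 Thoracic aorta rings (4 mm) from heparinized, pentobarbital-anaesthetized (40 mg/kg ip) Wistar Kyoto rats (250–300 g). Compounds added in DMSO to the organ bath once contraction reached a plateau; α-tocopherol, Trolox and vehicle served as controls. Where used, ODQ (1 µM) was added at least 10 min before the compound.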

Aorta [2] = assay: Vasodilation of noradrenaline-induced contraction of Wistar Kyoto rat thoracic aorta at 10 uM; format: functional; outline: as §1

## Cc1c(C)c2c(c(C)c1O)CC[C@@](C)(CCC[C@H](C)CCC[C@H](C)CCCC(C)C)O2 [ALPHA-TOCOPHEROL]
THP-1
  IC50: > 500 µM
J774
  IC50: > 500 µM

## CC(=O)Oc1c(C)c(C)c2c(c1C)CCC(C)(CCCC(C)CCCC(C)CCCC(C)C)O2 (stereo not drawn) [alpha-TOCHOPHERYL ACETATE]
Aorta [1]
  Activity: 0%

## Cc1c(C)c2c(c(C)c1OCc1c(S(=O)(=O)c3ccccc3)no[n+]1[O-])CCC(C)(CCCC(C)CCCC(C)CCCC(C)C)O2 (stereo not given)
Aorta [2]
  Activity: 15%

## CC(=O)Oc1c(C)c(C)c2c(c1C)CCC(C)(C(=O)O)O2 (stereo not given)
Aorta [1]
  Activity: 0%
